Assay outcomes: PubChem BioAssay, Broad Institute
Hits are enriched below; roughly 3% of the tested compounds scored in any of these assays.
Xi reactivation: activators of X-chromosome reactivation in mouse fibroblasts | XiGFP mouse fibroblasts, % GFP-positive cells imaging, 3 d; cells co-treated with 5-aza-dC sensitizer; scaled so ellipticine positive control = 100% | activation, % at 7.58 µM | 360,000 tested, 0.055% active;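 active = mean normalized replicate activation at least 10% and every replicate at or above 10%; inconclusive = only one of the two criteria met; inactive = mean below 10% and not all replicates reach 10%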;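 note: 0% = median of on-plate neutral control wells and 100% = ellipticine 6 µM median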
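System: 68-5-11 XiGFP fibroblast line | Buffer or medium: DMEM containing 5-aza-dC | Compound: Single point | Times: Compounds 3 days, fix/stain 15 min at room temperature | Benchmarks: Positive control ellipticine, 6 µM final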
MITF act: increases MITF-driven TRPM1 promoter luciferase signal; SK-MEL-5 TRPM1-promoter luciferase, 24 h; % of positive control, neutral wells = 0; 300,000 tested, 0.75% active; AID 588334; activation, % at 12.5 µM;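 active = mean activation of at least 80% with every replicate also reaching 80%; inconclusive = mean reaches 80% but some replicate falls short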;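 note: 0% = neutral control wells and 100% = parthenolide positive control wells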
Wnt act: Wnt/beta-catenin pathway activation; Wnt/beta-catenin reporter cell assay, activator, plate reader; activation, % at 9.35 µM; 300,000 tested, 1.2% active; AID 743398; in the data active = activation above about 30%, passing the limit was not always enough; inconclusive = no clear call, values can overlap the other calls;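 note: 0% = neutral control wells and 100% = positive control wells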
esBAF inh: SWI/SNF esBAF complex inhibition; mouse ES cells, Bmi1-luciferase knock-in reporter, 24 h; 100% = twice the neutral-well signal; reporter increase, % at 12.5 µM; 350,000 tested, 2% active; in the data active = activation above about 40%; inconclusive = no clear call, values can overlap the other calls;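 note: 0% = median of the plate's neutral control wells and 100% = double that signal; a rise in the Bmi1 reporter signal indicates esBAF inhibition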
CASP6 VEID inh: caspase-6 (human) enzyme inhibition. P55212. purified caspase-6, Z-VEID-R110 cleavage fluorescence. inhibition, % at 12.5 µM. 350,000 tested, 0.53% active;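 active = mean inhibition across replicates at least about 35%, with every replicate also reaching that limit, limit read from the data; inconclusive = only one of the two criteria met; inactive = neither criterion met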;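 note: 0% = median of neutral control wells and 100% = no fluorescence left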
NSD2 inh: blocks human histone methyltransferase NSD2. AID 743445. inhibition, % at 12.5 µM. O96028. NSD2 peptide methylation, AlphaScreen, 120 min. 310,000 tested, 0.54% active; in the data active = inhibition above about 50%
Target sequence (O96028 whole entry, looked up): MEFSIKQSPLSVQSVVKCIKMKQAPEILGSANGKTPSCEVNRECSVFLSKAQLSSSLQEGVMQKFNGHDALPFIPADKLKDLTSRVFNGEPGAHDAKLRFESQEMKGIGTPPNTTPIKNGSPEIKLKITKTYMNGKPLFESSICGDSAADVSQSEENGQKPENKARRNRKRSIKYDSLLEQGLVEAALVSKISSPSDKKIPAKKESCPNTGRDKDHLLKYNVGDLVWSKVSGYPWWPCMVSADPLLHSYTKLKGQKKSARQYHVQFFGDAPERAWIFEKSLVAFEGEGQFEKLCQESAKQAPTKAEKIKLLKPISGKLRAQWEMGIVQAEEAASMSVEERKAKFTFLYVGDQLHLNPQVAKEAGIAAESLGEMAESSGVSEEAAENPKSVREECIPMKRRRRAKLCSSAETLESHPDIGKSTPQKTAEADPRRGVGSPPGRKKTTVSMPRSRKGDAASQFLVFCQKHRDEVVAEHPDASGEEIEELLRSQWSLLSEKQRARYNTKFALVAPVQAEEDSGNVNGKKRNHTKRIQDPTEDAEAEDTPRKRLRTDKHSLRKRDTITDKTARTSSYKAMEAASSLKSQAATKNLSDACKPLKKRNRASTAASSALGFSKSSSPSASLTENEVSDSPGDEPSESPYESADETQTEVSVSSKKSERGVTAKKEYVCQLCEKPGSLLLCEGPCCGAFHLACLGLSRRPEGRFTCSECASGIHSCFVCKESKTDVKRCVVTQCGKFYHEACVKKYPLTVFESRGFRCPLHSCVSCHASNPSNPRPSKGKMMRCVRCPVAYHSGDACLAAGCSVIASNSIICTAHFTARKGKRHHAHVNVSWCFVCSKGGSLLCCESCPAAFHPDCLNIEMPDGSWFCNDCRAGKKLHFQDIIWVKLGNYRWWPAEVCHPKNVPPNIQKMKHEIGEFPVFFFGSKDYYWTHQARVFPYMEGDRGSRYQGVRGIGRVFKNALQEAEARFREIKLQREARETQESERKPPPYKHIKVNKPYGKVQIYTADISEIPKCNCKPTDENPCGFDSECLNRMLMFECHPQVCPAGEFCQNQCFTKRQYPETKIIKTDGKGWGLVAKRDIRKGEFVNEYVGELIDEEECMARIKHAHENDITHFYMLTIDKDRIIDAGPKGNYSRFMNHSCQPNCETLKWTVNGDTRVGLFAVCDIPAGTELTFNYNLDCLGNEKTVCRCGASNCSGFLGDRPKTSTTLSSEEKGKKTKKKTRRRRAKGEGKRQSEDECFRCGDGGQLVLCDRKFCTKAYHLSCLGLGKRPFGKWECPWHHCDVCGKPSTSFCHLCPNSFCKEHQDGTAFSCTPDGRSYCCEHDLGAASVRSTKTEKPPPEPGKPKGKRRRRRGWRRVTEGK
* = called active by the depositor; ? = inconclusive; nt = not tested or not shown.

SMILES | Xi reactivation | MITF act | Wnt act | esBAF inh | CASP6 VEID inh | NSD2 inh
O=C(/C=C/c1cccc(Cl)c1)c1ccc([N+](=O)[O-])o1 | 4 | -96 | -25 | -80 | 4 | nt
CCc1cc(CNC(=O)c2cc(COc3ccc(C)nc3)on2)on1 | 0 | 35 | 22 | 60* | 1 | -1
CCOC(=O)c1cc(-c2ccc(OC)cc2)n[nH]1 | 0 | nt | 23 | 70* | 3 | -2
CCCc1nnc(NC(=O)c2cccc(OC)c2)s1 | nt | 86* | 18 | 36 | 2 | 8
C#CCn1cccc(C(=O)Nc2ccc(OC)cc2)c1=O | 0 | 49 | 11 | 53* | 4 | -4
COc1ccc(-c2coc3cc(OC(=O)N4CCOCC4)ccc3c2=O)cc1 | 0 | 40 | 6 | 39 | 1 | -3
O=C(OC1CCc2ccccc2C1=O)c1ccccc1O (stereo not drawn) | nt | nt | 3 | 46* | nt | -3
Cc1ccc(NC(=O)c2cc(N(C)C)ccc2[P+](=O)O)cc1 | nt | 55 | 13 | 45* | 2 | 14
C[C@@H]1CN([C@@H](C)CO)C(=O)c2cc(C#Cc3ccccc3)cnc2O[C@@H]1CN(C)C(=O)c1ccccc1F | 3 | nt | nt | -11 | 1 | nt
C/C(=C\c1ccccc1)C(=O)NCCc1ccccc1 | 0 | 50 | 61* | nt | -1 | 1
c1ccc(CSc2nnc(-c3cccnc3)o2)cc1 | nt | 50 | 6 | 42* | nt | -2
N#Cc1ccsc1NC(=O)c1ccc2ncsc2c1 | 0 | nt | 18 | 71* | 3 | -4
COc1ccc2[nH]c(=O)cc(C(=O)O)c2c1 | 0 | -3 | -1 | nt | 26 | 31
CNC[C@H]1Oc2ccccc2C(=O)N(C)C[C@H]1C | 0 | nt | nt | nt | nt | nt
Cc1cc(C(=O)Nc2cccc3c2O[C@@H](CN(C)S(=O)(=O)c2ccccc2)[C@H](C)CN([C@H](C)CO)C3=O)n(C)n1 | -1 | nt | nt | 0 | -2 | nt
C/C=C/[C@@H](CC(=O)N1Cc2ccccc2C[C@H]1CO)[Si](C)(C)c1ccc(OC)cc1 | nt | nt | nt | nt | 1 | nt
C[C@H]1CC=CC[C@H](c2ccccc2)NC(=O)[C@H](Cc2ccccc2)N(C)C(=O)c2ccccc2O1 (mixture of isomers) | 0 | nt | nt | nt | nt | nt
CCCc1cc(C(=O)Nc2ccc(F)c(Cl)c2)no1 | 0 | 108* | 21 | 31 | -2 | 0
CCN1C(=C2C(=O)c3ccccc3C2=O)C=Cc2ccccc21 | nt | nt | nt | 44* | nt | 4
COc1ccc(N=Nc2nc3ccc(Br)cc3n2C)cc1 | nt | 69 | nt | 52* | nt | 11
Cc1ccc(-c2cc(C(=O)N/N=C/c3c(C)nn(C)c3C)c3ccccc3n2)cc1C | nt | 37 | nt | 48* | nt | 1
Cc1ccc(OCCCCNC(C)(C)C)c([N+](=O)[O-])c1 | nt | 0 | nt | nt | nt | 8
O=C(/C=C/c1ccccc1[N+](=O)[O-])NCc1ccc(Cl)cc1 | 0 | 0 | -6 | nt | -2 | -5
CCN(CC(=O)Nc1ccc(NC(C)=O)cc1)C(=O)c1ccc(COc2ccc(C(C)(C)C)cc2)cc1 | 0 | -10 | -2 | 16 | -2 | 32
O=C(CSC1=Nc2ccccc2C2CC=NN12)Nc1ccc2c(c1)OCO2 (stereo not drawn) | 0 | -2 | 0 | -4 | 3 | 0
SMILES | Xi reactivation | MITF act | Wnt act | esBAF inh | CASP6 VEID inh | NSD2 inh
Cc1ccn2cc(C(=O)Nc3ccc4c(c3)OCCO4)nc2c1 | nt | 36 | 24 | 37 | nt | 0
O=C(c1csc(Nc2cccc3ccccc23)n1)N1CCCC1 | 2 | -29 | 1 | 5 | 3 | 6
COc1ccc2nc3ccccc3nc2c1 | nt | 93* | -2 | 42* | -1 | nt
CCOc1ccc(Nc2cc(C)nc(N3CCOCC3)n2)cc1 | nt | 27 | nt | 3 | nt | -1
O=C(Nc1cccc(F)c1)N1CCCCN2[C@H](CO)[C@@H](c3ccc(C#CC4CC4)cc3)[C@H]2C1 | 0 | nt | nt | nt | -2 | nt
Nc1ccc2ccccc2c1N=Nc1ccccc1 | 1 | -11 | 15 | 43* | 0 | 19
